Compounds with a hit are over-represented: about 1.8% of the library has one in this group of screens.
697 NFkB inh: inhibitors of PMA/ionomycin-induced NF-kB reporter, 697 cells, primary screen, B-cell NF-kB inhibitor project, cell-based, luminescence, uHTS; 697 B-cell NF-kB luciferase reporter, 16 h; actives 0.33% (n = 330,000); AID 435022, 2010; inhibition, % at 4 µM; in the data active means inhibition above about 35%
Jurkat NFkB inh: inhibitors of induced NF-kB luciferase reporter, primary screen, TCR NF-kB activation inhibitor project, cell-based, luminescence, uHTS; Jurkat, PMA/ionomycin-induced NF-kB luciferase reporter; inhibition, % at 4 µM; actives 0.53% (n = 330,000); AID 435003, 2010; in the data active means inhibition above about 50%
GalR3 antag: GalR3 antagonists in HEK293 cells, primary screen, cell-based, fluorescence readout | inhibition, % at 3 µM | AID 651719, 2012 | HEK293 GalR3-CNG cAMP membrane potential fluorescence; galR3 body fused to GalR1 C-terminus | Galanin receptor type 3 (Homo sapiens), O60755 | actives 0.44% (n = 360,000);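 active means inhibition above the screen-wide average plus 3 SD, cut at about 13% in these data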;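 further: forskolin and galanin both at EC90 stimulate the cells; cAMP rise reported by CNG channel membrane potential dye signal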
Target sequence (O60755 1-299 limits assumed): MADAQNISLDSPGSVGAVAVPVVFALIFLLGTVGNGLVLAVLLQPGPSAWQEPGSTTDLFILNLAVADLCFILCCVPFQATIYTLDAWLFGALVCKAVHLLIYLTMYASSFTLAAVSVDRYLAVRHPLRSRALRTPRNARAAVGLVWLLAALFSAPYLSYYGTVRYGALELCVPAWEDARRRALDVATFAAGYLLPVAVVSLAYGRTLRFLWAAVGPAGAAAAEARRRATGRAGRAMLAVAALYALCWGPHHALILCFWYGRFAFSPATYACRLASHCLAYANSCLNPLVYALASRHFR
Gli-Sufu antag: Gli-Sufu pathway antagonists, primary screen, luciferase luminescence, Sufu-KO-LIGHT cells, uHTS; Sufu-KO-LIGHT fibroblasts, Gli luciferase reporter luminescence; inhibition, % at 5 µM; actives 0.74% (n = 340,000); AID 588413, 2011;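 active means inhibition above about 55%, limit read from the data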
NR2E3 ag-1: NR2E3 agonists in two-hybrid cells, primary screen, cell-based, luminescence, CHO-S, Gal4-NCOR/VP16-NR2E3; Photoreceptor-specific nuclear receptor (Homo sapiens), Q9Y5X4; actives 0.35% (n = 360,000); inhibition of corepressor binding, % at 3.98 µM; luciferase;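 active means inhibition above the mean of all tested compounds plus 3 SD, cut at about 70% in these data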;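 further: higher means lower luciferase signal from less NR2E3 corepressor binding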
NR2E3 ag-2: inhibitors of NR2E3-RetCOR corepressor binding, primary screen, NR2E3 agonist project, biochemical, TR-FRET, GST-NR2E3, biotin-RetCOR; inhibition of corepressor binding, % at 4.78 µM; Photoreceptor-specific nuclear receptor (Homo sapiens), Q9Y5X4; 1536-well; actives 0.12% (n = 320,000); AID 2300, 2010;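 active means percent inhibition above the cutoff of mean plus 3 SD of all tested compounds, set per screening campaign, cut at about 20% in these data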
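Format: 1536-well format; test system: GST-NR2E3 and biotin-RetCOR proteins; read-out basis: percent inhibition of TR-FRET ratio; timing: 5 h incubation at 4 °C; detection: time-resolved FRET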
GalR3 conf: GalR3 antagonist hit confirmation, cell-based, fluorescence, triplicate | shares compounds with GalR3 antag | HEK293 GalR3 CNG cAMP biosensor, membrane potential fluorescence; galR3 fused to GalR1 carboxy tail; challenged with forskolin and galanin at EC90 | inhibition, % at 3 µM | actives 59% (n = 1,600);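 active means inhibition above the primary screen's cutoff, the mean inhibition of all screened compounds plus 3 SD, cut at about 13% in these data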
CNG parental: nonspecific cAMP agonists in parental HEK-CNG cells, counter-screen for GalR3 antagonist project, cell-based, fluorescence, high throughput. shares compounds with GalR3 antag. HEK293-CNG parental cells, cAMP membrane potential fluorescence; normalised: DMSO wells 0%, forskolin wells 100%. activation, % at 3 µM. actives 10% (n = 1,600). AID 652268, 2013; in the data active means activation above about 1.3%
Hits are given with their value; . = inactive; / = no result shown.

SMILES	697 NFkB inh	Jurkat NFkB inh	GalR3 antag	Gli-Sufu antag	NR2E3 ag-1	NR2E3 ag-2	GalR3 conf	CNG parental
Cc1ccc(S(=O)(=O)Oc2ccccc2/C=N/Nc2ccc(C(=O)O)cc2)cc1	.	.	18	.	.	.	.	.
COc1ccc(C(=O)NCC2CCN(C(=O)C(=O)c3cccs3)CC2)cc1	/	/	.	/	/	/	/	/
COc1ccc(-c2nc3cc(NC(=O)Cc4ccc(OC)c(OC)c4)ccc3o2)cc1	.	.	38	.	.	.	.	.
COc1cc2c(cc1OC)-c1cc(Nc3ccc(C)cc3)nc(=O)n1CC2	.	.	45.0	.	.	.	58.8	.
O=c1oc2ccccc2cc1-c1nc2ccccc2o1	.	.	.	.	.	.	/	/
CC1CCCN(S(=O)(=O)c2cc(C(=O)NCCc3ccc(S(N)(=O)=O)cc3)ccc2Cl)C1 (stereo not drawn)	/	/	75	.	.	/	15	.
Cc1oc(-c2ccc(Cl)cc2)nc1CN1CCCC(C(=O)N2CCN(C(=O)c3ccco3)CC2)C1 (stereo not drawn)	.	.	83.7	.	.	.	100.9	.
Cc1ccc(Oc2ccc(C(=O)NCc3ccncc3)cc2)cc1	/	/	83	.	.	/	97	.
Cn1c(N)c(S(=O)(=O)NCc2ccc(F)cc2)c(=O)n(C)c1=O	.	.	.	.	.	.	/	/
Cc1cc(N=O)no1	/	/	.	/	/	/	/	/
O=C(c1ccccc1)c1cccc(NC(=O)c2ccco2)c1	.	.	.	.	.	.	/	/
COc1ccc(O)c(C(=O)CC(=O)c2ccncc2)c1	/	/	.	.	.	/	/	/
CCNC(=O)NC(=O)C(C)OC(=O)[C@H](C)NS(=O)(=O)c1c(C)c(C)cc(C)c1C (stereo partly drawn)	.	.	39	.	.	.	.	.
COc1ccc(CCNC(=O)c2ccc(Cl)c(S(=O)(=O)N3CCCCCC3)c2)cc1	.	.	88	.	.	.	99	.
CC(=O)c1c(C)oc2ccc(N(C(C)=O)S(=O)(=O)c3ccc(Cl)c([N+](=O)[O-])c3)cc12	.	.	.	.	.	.	/	/
c1cncc(-c2nnc3sc(C4CCCCC4)nn23)c1	.	.	/	.	.	.	.	.
COc1ccc(Nc2cc3n(c(=O)n2)CCc2cc(OC)c(OC)cc2-3)cc1	.	.	21.1	.	.	.	58.6	.
Cc1ccccc1NC(=O)CSc1nc(N)c2c3c(sc2n1)CSC(C)(C)C3	.	.	21.1	.	.	.	38.8	.
COC(=O)c1cc2c(c3c4ccccc4n(S(=O)(=O)c4ccccc4)c13)C(=O)N(Cc1ccc(C(F)(F)F)cc1)C2	/	/	.	/	/	/	/	/
O=[N+]([O-])c1cc(S(=O)(=O)c2ccc(N3CCCCC3)c([N+](=O)[O-])c2)ccc1N1CCCCC1	.	.	27.1	.	.	.	.	2.2
CCCCCn1c(CCC(=O)Oc2ccccc2OC)nc2c1c(=O)[nH]c(=O)n2CCCC	.	.	.	.	.	.	/	/
O=C(O)CCc1ccc(-c2cccs2)n1CC(=O)Nc1ccccc1C(F)(F)F	.	.	15.1	.	.	.	.	.
CSc1nsc2nc(=O)c(/C=C3\C(C)=Nc4ccccc43)c(N)n12	/	/	13	.	.	/	.	.
